Key:
[1] = molecular target: Glutamate receptor ionotropic kainate 1 (Homo sapiens) (UniProt P39086); test: Antagonist activity at human recombinant GluR5 expressed in HEK cells coexpressing aequorine assessed as inhibition of glutamate-induced Ca2+ influx at 100 uM by luminescence reporter assay relative to control; settings: HEK293
[2] = molecular target: Glutamate receptor ionotropic kainate 2 (Homo sapiens) (UniProt Q13002); test: Antagonist activity at human recombinant GluR6 expressed in HEK cells coexpressing aequorine assessed as inhibition of glutamate-induced Ca2+ influx at 10 uM by luminescence reporter assay relative to control; settings: HEK293
Chain of Glutamate receptor ionotropic kainate 2 (Homo sapiens) (Q13002 whole entry, looked up): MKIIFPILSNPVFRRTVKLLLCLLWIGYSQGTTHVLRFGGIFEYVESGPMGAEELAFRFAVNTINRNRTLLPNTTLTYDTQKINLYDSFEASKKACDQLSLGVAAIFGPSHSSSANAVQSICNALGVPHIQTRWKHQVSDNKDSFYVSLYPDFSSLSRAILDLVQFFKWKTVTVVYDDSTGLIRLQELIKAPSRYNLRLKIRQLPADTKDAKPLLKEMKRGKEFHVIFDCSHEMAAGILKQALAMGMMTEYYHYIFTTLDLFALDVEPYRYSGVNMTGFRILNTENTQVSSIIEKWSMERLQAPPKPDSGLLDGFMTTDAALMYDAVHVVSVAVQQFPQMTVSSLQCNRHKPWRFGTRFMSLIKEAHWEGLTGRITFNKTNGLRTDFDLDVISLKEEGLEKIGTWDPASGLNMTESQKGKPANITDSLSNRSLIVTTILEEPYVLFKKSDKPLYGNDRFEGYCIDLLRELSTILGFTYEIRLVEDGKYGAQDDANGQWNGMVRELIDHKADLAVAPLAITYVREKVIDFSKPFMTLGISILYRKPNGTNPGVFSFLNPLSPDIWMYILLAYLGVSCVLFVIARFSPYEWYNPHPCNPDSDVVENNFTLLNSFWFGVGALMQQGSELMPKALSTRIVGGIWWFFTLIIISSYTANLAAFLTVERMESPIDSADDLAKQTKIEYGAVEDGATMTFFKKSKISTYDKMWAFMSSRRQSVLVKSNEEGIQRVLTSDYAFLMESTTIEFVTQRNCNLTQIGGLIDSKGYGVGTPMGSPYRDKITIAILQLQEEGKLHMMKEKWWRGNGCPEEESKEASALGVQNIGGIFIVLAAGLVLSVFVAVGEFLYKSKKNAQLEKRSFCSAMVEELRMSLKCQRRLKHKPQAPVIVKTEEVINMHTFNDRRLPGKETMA

[3] = molecular target: Glutamate receptor ionotropic kainate 1 (Homo sapiens) (UniProt P39086); test: Antagonist activity at human recombinant GluR5 expressed in HEK cells coexpressing aequorine assessed as inhibition of glutamate-induced Ca2+ influx at 10 uM by luminescence reporter assay relative to control; settings: HEK293
[4] = test system: N2a; test: Cytotoxicity against mouse N2A cells at 0.1 to 10 uM after 24 hrs by MTT assay; format: cell-based
Procedure, shortened: (§1)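 Cell viability was measured by MTT in N2A neuroblastoma and COS7 monkey kidney cells after 24 h compound incubation. Formazan was released with lysis buffer and absorbance was read at 590 nm.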

[5] = Cytotoxicity against monkey COS7 cells at 0.1 to 10 uM after 24 hrs by MTT assay; settings: chlorocebus aethiops, cos-7, 24 h
[6] = Cytotoxicity against monkey COS7 cells at 100 uM after 24 hrs by MTT assay; settings: chlorocebus aethiops, cos-7, 24 h
[7] = test system: N2a; test: Cytotoxicity against mouse N2A cells at 100 uM after 24 hrs by MTT assay; format: cell-based
Procedure, shortened: as §1

[8] = molecular target: Glutamate receptor ionotropic kainate 2 (Homo sapiens) (UniProt Q13002); test: Antagonist activity at human recombinant GluR6 expressed in HEK cells coexpressing aequorine assessed as inhibition of glutamate-induced Ca2+ influx at 100 uM by luminescence reporter assay relative to control; settings: HEK293

Chain of Glutamate receptor ionotropic kainate 1 (Homo sapiens) (P39086 whole entry, looked up): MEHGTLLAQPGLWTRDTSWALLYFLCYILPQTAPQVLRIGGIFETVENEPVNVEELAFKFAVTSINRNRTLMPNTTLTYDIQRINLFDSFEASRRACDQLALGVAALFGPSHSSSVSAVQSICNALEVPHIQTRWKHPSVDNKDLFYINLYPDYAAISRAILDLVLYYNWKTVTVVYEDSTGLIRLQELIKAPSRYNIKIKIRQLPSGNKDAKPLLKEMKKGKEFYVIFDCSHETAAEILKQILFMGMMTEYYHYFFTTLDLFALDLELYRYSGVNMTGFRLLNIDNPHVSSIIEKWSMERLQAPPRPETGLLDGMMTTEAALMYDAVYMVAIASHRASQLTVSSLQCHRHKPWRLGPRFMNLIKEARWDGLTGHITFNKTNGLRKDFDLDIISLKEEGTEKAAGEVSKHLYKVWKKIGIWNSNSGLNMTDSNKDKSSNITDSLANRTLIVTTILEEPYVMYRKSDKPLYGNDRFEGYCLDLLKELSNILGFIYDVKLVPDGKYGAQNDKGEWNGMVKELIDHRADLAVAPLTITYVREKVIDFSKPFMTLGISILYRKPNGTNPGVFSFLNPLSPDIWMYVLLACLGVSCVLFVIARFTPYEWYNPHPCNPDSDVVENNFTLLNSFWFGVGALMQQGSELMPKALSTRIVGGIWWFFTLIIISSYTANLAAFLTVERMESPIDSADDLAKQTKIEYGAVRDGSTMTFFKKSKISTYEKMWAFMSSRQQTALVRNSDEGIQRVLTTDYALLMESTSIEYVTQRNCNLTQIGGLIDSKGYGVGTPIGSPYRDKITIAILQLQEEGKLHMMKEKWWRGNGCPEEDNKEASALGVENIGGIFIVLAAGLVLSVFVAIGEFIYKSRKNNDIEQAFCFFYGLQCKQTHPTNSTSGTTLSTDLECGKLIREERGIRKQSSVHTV

Structure (SMILES) | inhibition [2] [%] | inhibition [3] [%] | further results
Cc1c(-c2ccccc2)sc(N)c1C(=O)O | 44 | – | inhibition [1]: 20%
CCn1c(=O)[nH]c2sc3c(c2c1=O)CCCC3 | 7.1 | 6 | –
CCOC(=O)c1c(NC(C)=O)sc(-c2ccccc2)c1C | 4 | 3 | –
CCOC(=O)c1c(N)sc(-c2ccccc2Cl)c1C | – | 10 | –
CCOC(=O)c1c(N)sc(-c2ccccc2)c1C | – | 12 | Activity [4]: Non-toxic; Activity [5]: Non-toxic; Activity [6]: Toxic; Activity [7]: Toxic
CCOC(=O)Nc1sc(-c2ccccc2)c(C)c1C(N)=O | 12 | 19 | –
CCOC(=O)c1c(NC(=O)CN2CCOCC2)sc(-c2ccccc2)c1C | 9 | 14 | –
CCNC(=O)c1c(N)sc(-c2ccccc2)c1C | 4 | 9 | –
CCOC(=O)c1c(NC(=O)c2ccccc2)sc(-c2ccccc2)c1C | 5 | -3 | –
CCOC(=O)c1c(NC(=O)CNCc2ccccc2)sc(-c2ccccc2)c1C | 4 | 25 | –
Cc1c(-c2ccccc2)sc2[nH]c(=S)[nH]c(=O)c12 | -2 | 10 | –
CCOC(=O)c1c(Cl)sc(-c2ccccc2)c1C | – | 0 | –
CCNC(=O)Nc1sc(-c2ccccc2)c(C)c1C(N)=O | 17 | 5.8 | –
CCOC(=O)c1c(-n2cccc2)sc(-c2ccccc2)c1C | 2 | -1 | –
CCNC(=S)Nc1sc(-c2ccccc2)c(C)c1C(=O)OCC | -6.5 | 7 | –
CCSc1nc2sc(-c3ccccc3)c(C)c2c(=O)[nH]1 | 0 | 1 | –
CCOC(=O)c1c(N)sc(-c2ccc(F)cc2)c1C | – | 0 | –
Cc1c(-c2ccccc2)sc(N)c1C(=O)OC(C)(C)C | – | 4 | –
CCOC(=O)Nc1sc2c(c1C(N)=O)CCCC2 | 17 | 14 | –
Cc1c(-c2ccccc2)sc(N)c1C#N | – | 17 | –
CCOC(=O)c1c(N=NC#N)sc(-c2ccccc2)c1C | – | 7 | –
CCOC(=O)c1c(N)sc(-c2ccccc2)c1-c1ccccc1 | – | 13 | Activity [4]: Non-toxic; Activity [5]: Non-toxic; Activity [7]: Toxic

Structure (SMILES) | inhibition [2] [%] | inhibition [3] [%] | further results
COC(=O)c1c(N)sc(-c2ccccc2)c1C | – | – | Activity [4]: Non-toxic; Activity [5]: Non-toxic; Activity [6]: Non-toxic
CCOC(=O)c1c(N=NN2CCOCC2)sc(-c2ccccc2)c1C | – | 4 | –
CCn1c(=O)[nH]c2sc(-c3ccccc3)c(C)c2c1=O | 9.5 | 11.8 | –
CCNC(=O)Nc1sc(-c2ccccc2)c(C)c1C(=O)OCC | 9 | 0.5 | –
CCOC(=O)Nc1sc(-c2ccccc2)c(C)c1C(=O)O | 7 | 12 | –
CCOC(=O)c1c(N)sc(-c2ccc(OC)cc2)c1C | – | 1 | –
CCOC(=O)c1c(NC(=O)C(F)(F)F)sc(-c2ccccc2)c1C | 20 | 18 | –
CCOC(=O)c1c(N=NN(C)C)sc(-c2ccccc2)c1C | – | 10 | –
CCOC(=O)c1c(N=C=S)sc(-c2ccccc2)c1C | – | 0 | Activity [4]: Non-toxic; Activity [5]: Non-toxic; Activity [6]: Toxic; Activity [7]: Toxic
Cc1c(-c2ccccc2)sc(N)c1C(=O)c1ccccc1 | – | 17 | –
CCNC(=O)Nc1sc2c(c1C(N)=O)CCCC2 | 12 | 0.1 | –
CCOC(=O)c1c(NC)sc(-c2ccccc2)c1C | 19 | 4.5 | –
CCOC(=O)Nc1cc(C)c(-c2ccccc2)s1 | 18 | 1 | –
CCOC(=O)c1c(N)sc2c1CCCC2 | 11 | 7 | –
CCSc1nc2sc3c(c2c(=O)[nH]1)CCCC3 | 4 | 8 | –
CCCOC(=O)c1c(N)sc(-c2ccccc2)c1C | – | 5 | Activity [4]: Non-toxic; Activity [5]: Non-toxic; Activity [6]: Toxic; Activity [7]: Toxic
CCOC(=O)c1cc(-c2ccccc2)sc1N | -1 | – | inhibition [1]: 25%
Cc1c(-c2ccccc2)sc(N)c1C(N)=O | – | – | inhibition [1]: 2%; inhibition [8]: 3%
Oc1nc(S)nc2sc3c(c12)CCCC3 | 0 | 17 | –
NC(=O)c1c(N)sc2c1CCCC2 | 13 | 4 | –
CCOC(=O)C(=O)Nc1sc(-c2ccccc2)c(C)c1C(=O)OCC | 10 | 4 | –

Source: ChEMBL document CHEMBL1154608, “Substituted 2-aminothiopen-derivatives: a potential new class of GluR6-antagonists” (Eur J Med Chem, 2010)
